# From ChEMBL document CHEMBL5058577, “EUbOPEN Chemogenomics Library 2 (Multiplex)” (2022)
# Test system: U2OS
# Assay: Multiplex assay against U2OS
# Format: toxicity, cell-based
# Details: human
# Summary of the method: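 Live cells carried four stains from seeding: Hoechst33342, BioTracker Green Microtubule Cytoskeleton Dye, MitoTracker Red and Annexin V Alexa Fluor 680. They were imaged on a CQ1 microscope at 37°C and 5% CO2 after compound addition. Using CellPathfinder machine-learning gating, cells were split into Hoechst high-intensity objects or normal cells, normal cells into healthy, pyknosed or fragmented nuclei, and pyknosed cells into mitotic or apoptotic; tubulin, mitochondrial-mass and membrane-permeability phenotypes are per cents of healthy-nucleus cells.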
# [1] = 12 h, 1 µM, compound concentration 1 uM, replicate 1
# [2] = 12 h, 1 µM, compound concentration 1 uM, replicate 2
# [3] = 12 h, 10 µM, compound concentration 10 uM, replicate 1
# [4] = 12 h, 10 µM, compound concentration 10 uM, replicate 2
# [5] = 24 h, 1 µM, compound concentration 1 uM, replicate 1
# [6] = 24 h, 1 µM, compound concentration 1 uM, replicate 2
# [7] = 24 h, 10 µM, compound concentration 10 uM, replicate 1
# [8] = 24 h, 10 µM, compound concentration 10 uM, replicate 2
# [9] = 48 h, 1 µM, compound concentration 1 uM, replicate 1
# [10] = 48 h, 1 µM, compound concentration 1 uM, replicate 2
# [11] = 48 h, 10 µM, compound concentration 10 uM, replicate 1
# [12] = 48 h, 10 µM, compound concentration 10 uM, replicate 2
compound,measurement,setting,value
C[C@H]1[C@H]2CC[C@H]3[C@@H]4CC=C5C[C@@H](N(C)C)CC[C@]5(C)[C@H]4CC[C@]23CN1C [CONESSINE],Population Apoptotic (%),[1],80%
same,Population Fragmented Nuclei (%),[1],23%
same,Population Healthy Nuclei (%),[1],70%
same,Population Hoechst High Intensity Objects (%),[1],2%
same,Population Membrane Permeable-Phenotype (%),[1],5%
same,Population Mitochondria Different-Phenotype (%),[1],1%
same,Population Mitotic Cells (%),[1],20%
same,Population Normal (%),[1],97%
same,Population Pyknosed Nuclei (%),[1],6%
same,Population Tubulin-Different-Phenotype (%),[1],2%
same,Total Cell Count,[1],248
same,Population Apoptotic (%),[2],58%
same,Population Fragmented Nuclei (%),[2],16%
same,Population Healthy Nuclei (%),[2],73%
same,Population Hoechst High Intensity Objects (%),[2],1%
same,Population Mitochondria Different-Phenotype (%),[2],2%
same,Population Mitotic Cells (%),[2],41%
same,Population Normal (%),[2],98%
same,Population Pyknosed Nuclei (%),[2],9%
same,Population Tubulin-Different-Phenotype (%),[2],3%
same,Total Cell Count,[2],124
same,Population Apoptotic (%),[3],55%
same,Population Fragmented Nuclei (%),[3],19%
same,Population Healthy Nuclei (%),[3],71%
same,Population Hoechst High Intensity Objects (%),[3],2%
same,Population Membrane Permeable-Phenotype (%),[3],5%
same,Population Mitochondria Different-Phenotype (%),[3],0%
same,Population Mitotic Cells (%),[3],45%
same,Population Normal (%),[3],97%
same,Population Pyknosed Nuclei (%),[3],8%
same,Population Tubulin-Different-Phenotype (%),[3],1%
same,Total Cell Count,[3],237
same,Population Apoptotic (%),[4],100%
same,Population Fragmented Nuclei (%),[4],17%
same,Population Healthy Nuclei (%),[4],68%
same,Population Hoechst High Intensity Objects (%),[4],0%
same,Population Membrane Permeable-Phenotype (%),[4],8%
same,Population Mitochondria Different-Phenotype (%),[4],5%
same,Population Mitotic Cells (%),[4],0%
same,Population Normal (%),[4],99%
same,Population Pyknosed Nuclei (%),[4],13%
same,Population Tubulin-Different-Phenotype (%),[4],6%
same,Total Cell Count,[4],107
same,Population Apoptotic (%),[5],90%
same,Population Fragmented Nuclei (%),[5],18%
same,Population Healthy Nuclei (%),[5],74%
same,Population Hoechst High Intensity Objects (%),[5],2%
same,Population Membrane Permeable-Phenotype (%),[5],6%
same,Population Mitochondria Different-Phenotype (%),[5],1%
same,Population Mitotic Cells (%),[5],9%
same,Population Normal (%),[5],97%
same,Population Pyknosed Nuclei (%),[5],7%
same,Population Tubulin-Different-Phenotype (%),[5],3%
same,Total Cell Count,[5],307
same,Population Apoptotic (%),[6],100%
same,Population Fragmented Nuclei (%),[6],11%
same,Population Healthy Nuclei (%),[6],81%
same,Population Hoechst High Intensity Objects (%),[6],1%
same,Population Membrane Permeable-Phenotype (%),[6],8%
same,Population Mitochondria Different-Phenotype (%),[6],5%
same,Population Mitotic Cells (%),[6],0%
same,Population Normal (%),[6],98%
same,Population Tubulin-Different-Phenotype (%),[6],7%
same,Total Cell Count,[6],153
same,Population Apoptotic (%),[7],65%
same,Population Fragmented Nuclei (%),[7],20%
same,Population Healthy Nuclei (%),[7],71%
same,Population Hoechst High Intensity Objects (%),[7],2%
same,Population Membrane Permeable-Phenotype (%),[7],2%
same,Population Mitochondria Different-Phenotype (%),[7],0%
same,Population Mitotic Cells (%),[7],35%
same,Population Normal (%),[7],97%
same,Population Pyknosed Nuclei (%),[7],7%
same,Population Tubulin-Different-Phenotype (%),[7],1%
same,Total Cell Count,[7],265
same,Population Apoptotic (%),[8],100%
same,Population Fragmented Nuclei (%),[8],19%
same,Population Hoechst High Intensity Objects (%),[8],4%
same,Population Membrane Permeable-Phenotype (%),[8],10%
same,Population Mitochondria Different-Phenotype (%),[8],4%
same,Population Mitotic Cells (%),[8],0%
same,Population Normal (%),[8],95%
same,Population Pyknosed Nuclei (%),[8],8%
same,Population Tubulin-Different-Phenotype (%),[8],9%
same,Total Cell Count,[8],134
same,Population Apoptotic (%),[9],83%
same,Population Fragmented Nuclei (%),[9],16%
same,Population Healthy Nuclei (%),[9],79%
same,Population Hoechst High Intensity Objects (%),[9],2%
same,Population Membrane Permeable-Phenotype (%),[9],4%
same,Population Mitochondria Different-Phenotype (%),[9],2%
same,Population Mitotic Cells (%),[9],16%
same,Population Normal (%),[9],97%
same,Population Pyknosed Nuclei (%),[9],4%
same,Population Tubulin-Different-Phenotype (%),[9],1%
same,Total Cell Count,[9],430
same,Population Apoptotic (%),[10],86%
same,Population Healthy Nuclei (%),[10],73%
same,Population Mitochondria Different-Phenotype (%),[10],0%
same,Population Mitotic Cells (%),[10],13%
same,Population Pyknosed Nuclei (%),[10],9%
same,Population Tubulin-Different-Phenotype (%),[10],2%
same,Total Cell Count,[10],227
same,Population Apoptotic (%),[11],89%
same,Population Fragmented Nuclei (%),[11],19%
same,Population Healthy Nuclei (%),[11],73%
same,Population Hoechst High Intensity Objects (%),[11],1%
same,Population Membrane Permeable-Phenotype (%),[11],4%
same,Population Mitochondria Different-Phenotype (%),[11],2%
same,Population Mitotic Cells (%),[11],10%
same,Population Normal (%),[11],98%
same,Population Pyknosed Nuclei (%),[11],7%
same,Population Tubulin-Different-Phenotype (%),[11],3%
same,Total Cell Count,[11],370
same,Population Apoptotic (%),[12],85%
same,Population Fragmented Nuclei (%),[12],15%
same,Population Healthy Nuclei (%),[12],72%
same,Population Hoechst High Intensity Objects (%),[12],6%
same,Population Membrane Permeable-Phenotype (%),[12],9%
same,Population Mitochondria Different-Phenotype (%),[12],5%
same,Population Mitotic Cells (%),[12],15%
same,Population Normal (%),[12],93%
same,Population Pyknosed Nuclei (%),[12],12%
same,Population Tubulin-Different-Phenotype (%),[12],6%
same,Total Cell Count,[12],175
CC1(COc2ccc3c(c2)ncn3-c2ccc3cccc(N4CCC(N)CC4)c3n2)COC1 [CRENOLANIB],Population Apoptotic (%),[1],58%
same,Population Fragmented Nuclei (%),[1],36%
same,Population Healthy Nuclei (%),[1],50%
same,Population Hoechst High Intensity Objects (%),[1],9%
same,Population Membrane Permeable-Phenotype (%),[1],87%
same,Population Mitochondria Different-Phenotype (%),[1],51%
same,Population Mitotic Cells (%),[1],41%
same,Population Normal (%),[1],90%
same,Population Pyknosed Nuclei (%),[1],13%
same,Population Tubulin-Different-Phenotype (%),[1],92%
same,Total Cell Count,[1],143
same,Population Apoptotic (%),[2],25%
same,Population Fragmented Nuclei (%),[2],28%
same,Population Healthy Nuclei (%),[2],60%
same,Population Hoechst High Intensity Objects (%),[2],13%
same,Population Membrane Permeable-Phenotype (%),[2],82%
same,Population Mitochondria Different-Phenotype (%),[2],73%
same,Population Mitotic Cells (%),[2],75%
same,Population Normal (%),[2],86%
same,Population Pyknosed Nuclei (%),[2],10%
same,Population Tubulin-Different-Phenotype (%),[2],88%
same,Total Cell Count,[2],86
same,Population Apoptotic (%),[3],81%
same,Population Fragmented Nuclei (%),[3],43%
same,Population Healthy Nuclei (%),[3],11%
same,Population Hoechst High Intensity Objects (%),[3],21%
same,Population Membrane Permeable-Phenotype (%),[3],76%
same,Population Mitochondria Different-Phenotype (%),[3],80%
same,Population Mitotic Cells (%),[3],18%
same,Population Normal (%),[3],78%
same,Population Pyknosed Nuclei (%),[3],44%
same,Population Tubulin-Different-Phenotype (%),[3],88%
same,Total Cell Count,[3],274
same,Population Apoptotic (%),[4],92%
same,Population Fragmented Nuclei (%),[4],37%
same,Population Healthy Nuclei (%),[4],21%
same,Population Hoechst High Intensity Objects (%),[4],24%
same,Population Membrane Permeable-Phenotype (%),[4],47%
same,Population Mitochondria Different-Phenotype (%),[4],76%
same,Population Mitotic Cells (%),[4],7%
same,Population Normal (%),[4],75%
same,Population Pyknosed Nuclei (%),[4],41%
same,Population Tubulin-Different-Phenotype (%),[4],85%
same,Population Apoptotic (%),[5],71%
same,Population Fragmented Nuclei (%),[5],39%
same,Population Healthy Nuclei (%),[5],45%
same,Population Hoechst High Intensity Objects (%),[5],9%
same,Population Membrane Permeable-Phenotype (%),[5],71%
same,Population Mitochondria Different-Phenotype (%),[5],62%
same,Population Mitotic Cells (%),[5],28%
same,Population Normal (%),[5],90%
same,Population Pyknosed Nuclei (%),[5],14%
same,Population Tubulin-Different-Phenotype (%),[5],87%
same,Total Cell Count,[5],156
same,Population Apoptotic (%),[6],54%
same,Population Fragmented Nuclei (%),[6],25%
same,Population Healthy Nuclei (%),[6],62%
same,Population Hoechst High Intensity Objects (%),[6],10%
same,Population Membrane Permeable-Phenotype (%),[6],67%
same,Population Mitochondria Different-Phenotype (%),[6],67%
same,Population Mitotic Cells (%),[6],45%
same,Population Normal (%),[6],89%
same,Population Pyknosed Nuclei (%),[6],12%
same,Population Tubulin-Different-Phenotype (%),[6],72%
same,Total Cell Count,[6],98
same,Population Apoptotic (%),[7],93%
same,Population Fragmented Nuclei (%),[7],46%
same,Population Healthy Nuclei (%),[7],8%
same,Population Hoechst High Intensity Objects (%),[7],37%
same,Population Membrane Permeable-Phenotype (%),[7],42%
same,Population Mitochondria Different-Phenotype (%),[7],50%
same,Population Mitotic Cells (%),[7],6%
same,Population Normal (%),[7],62%
same,Population Pyknosed Nuclei (%),[7],45%
same,Population Tubulin-Different-Phenotype (%),[7],50%
same,Total Cell Count,[7],254
same,Population Apoptotic (%),[8],100%
same,Population Fragmented Nuclei (%),[8],53%
same,Population Healthy Nuclei (%),[8],11%
same,Population Hoechst High Intensity Objects (%),[8],36%
same,Population Membrane Permeable-Phenotype (%),[8],44%
same,Population Mitochondria Different-Phenotype (%),[8],77%
same,Population Mitotic Cells (%),[8],0%
same,Population Normal (%),[8],63%
same,Population Pyknosed Nuclei (%),[8],34%
same,Population Tubulin-Different-Phenotype (%),[8],77%
same,Population Apoptotic (%),[9],88%
same,Population Fragmented Nuclei (%),[9],41%
same,Population Healthy Nuclei (%),[9],43%
same,Population Hoechst High Intensity Objects (%),[9],8%
same,Population Membrane Permeable-Phenotype (%),[9],35%
same,Population Mitochondria Different-Phenotype (%),[9],40%
same,Population Mitotic Cells (%),[9],12%
same,Population Normal (%),[9],91%
same,Population Pyknosed Nuclei (%),[9],14%
same,Population Tubulin-Different-Phenotype (%),[9],44%
same,Total Cell Count,[9],186
same,Population Apoptotic (%),[10],62%
same,Population Fragmented Nuclei (%),[10],37%
same,Population Healthy Nuclei (%),[10],48%
same,Population Hoechst High Intensity Objects (%),[10],4%
same,Population Membrane Permeable-Phenotype (%),[10],53%
same,Population Mitochondria Different-Phenotype (%),[10],37%
same,Population Mitotic Cells (%),[10],37%
same,Population Normal (%),[10],95%
same,Population Pyknosed Nuclei (%),[10],13%
same,Population Tubulin-Different-Phenotype (%),[10],51%
same,Population Apoptotic (%),[11],100%
same,Population Fragmented Nuclei (%),[11],51%
same,Population Healthy Nuclei (%),[11],11%
same,Population Hoechst High Intensity Objects (%),[11],42%
same,Population Membrane Permeable-Phenotype (%),[11],43%
same,Population Mitochondria Different-Phenotype (%),[11],37%
same,Population Mitotic Cells (%),[11],0%
same,Population Normal (%),[11],58%
same,Population Pyknosed Nuclei (%),[11],37%
same,Population Tubulin-Different-Phenotype (%),[11],56%
same,Total Cell Count,[11],250
same,Population Fragmented Nuclei (%),[12],57%
same,Population Healthy Nuclei (%),[12],13%
same,Population Hoechst High Intensity Objects (%),[12],29%
same,Population Membrane Permeable-Phenotype (%),[12],50%
same,Population Mitochondria Different-Phenotype (%),[12],35%
same,Population Normal (%),[12],70%
same,Population Pyknosed Nuclei (%),[12],28%
same,Population Tubulin-Different-Phenotype (%),[12],28%
same,Total Cell Count,[12],144
